Drawing on ChEMBL document CHEMBL3352280, “Modulation of cAMP-specific PDE without emetogenic activity: new sulfide-like PDE7 inhibitors” (J Med Chem, 2014), this text covers inhibition, Activity and IC50 for ten compounds.

As usually defined, the inhibition is how much of the control response was suppressed. The term IC50 denotes the concentration that gives 50% inhibition.

Data set [1] deals with T1, High affinity 3',5'-cyclic-AMP phosphodiesterase 7A (Homo sapiens, UniProt Q13946). Description: Inhibition of human recombinant PDE7A1 assessed as inhibition of hydrolysis of [3H]cAMP at 10 uM after 20 mins by scintillation proximity assay. The procedure, abridged: (§1)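 Scintillation proximity assay with human recombinant enzyme: PDE7A1 0.02 U, PDE3A 0.02 U, PDE7B 0.5 U, PDE8A 0.5 U. Enzyme incubated with 5 nCi [3H]cAMP and inhibitor in kit buffer for 20 min at 30 °C. SPA beads added and shaken 1 h at room temperature, settled 30 min, radioactivity counted.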
(In general: Scintillation proximity formats need no separation of bound from free tracer.)

The test system of data set [2] is Mus musculus. Description: Emetogenic potential in surrogate emesis CD1 mouse model assessed as effect on xyclacine/ketamine-induced loss of righting reflex at 1 mg/kg, sc. Particulars: in vivo.
In data set [3] the target is cGMP-inhibited 3',5'-cyclic phosphodiesterase 3A (Homo sapiens) (UniProt Q14432). In words: Inhibition of human recombinant PDE3A assessed as inhibition of hydrolysis of [3H]cAMP at 10 uM after 20 mins by scintillation proximity assay. The procedure, abridged: as §1
For data set [4], the system named is Mus musculus. In words: Emetogenic potential in surrogate emesis CD1 mouse model assessed as effect on xyclacine/ketamine-induced loss of righting reflex at 1 mg/kg, sc. The format is ADME, organism-based. Further details: dose 1 mg/kg, route subcutaneous. Particulars: in vivo. An outline of the steps: (§2)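 Male CD1 mice (25–30 g) anesthetized ip with xylazine 10 mg/kg plus ketamine 100 mg/kg. Test agent or vehicle given sc 15 min later in 60% PEG/saline (0.1 mL/10 g). Duration of anesthesia is timed to return of righting reflex. Mean ± SEM, n = 10–19 per group, ANOVA with Dunnett post hoc test.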

Data set [5] deals with SH-SY5Y. In words: Cytoprotective activity against 6-OHDA-induced death of human SH-SY5Y cells pretreated for 1 hr at 10 uM measured 16 hrs post 6-OHDA challenge by MTT assay. The class given is functional, cell-based. The procedure, abridged: (§3)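 Human neuroblastoma SH-SY5Y grown in F12/EMEM with 2 mM glutamine, 1% nonessential amino acids and 15% FBS at 37 °C, 5% CO2. Semiconfluent cells pretreated 1 h with compound, then 6-OHDA (35 μM) added for 16 h. Viability by MTT (0.5 mg/mL, 4 h), SDS/HCl solubilisation, absorbance 595 nm. Mean ± SD of three experiments.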
A general note: Tetrazolium assays rely on reduction of a dye to a coloured formazan, in cell work by metabolically active cells.

Data set [6] has as its target T2, 3',5'-cyclic-AMP phosphodiesterase 7B (Homo sapiens, UniProt Q9NP56). In words: Inhibition of human recombinant PDE7B assessed as inhibition of hydrolysis of [3H]cAMP at 10 uM after 20 mins by scintillation proximity assay. An outline of the steps: as §1
Data set [7] concerns the target T3, 3',5'-cyclic-AMP phosphodiesterase 4B (Homo sapiens, UniProt Q07343). Description: Inhibition of human recombinant PDE4B2 assessed at 10 uM after 60 mins by IMAP fluorescence polarization assay. (In general: Polarisation of emitted light reports the rotation of a fluorescent probe.)
Data set [8] concerns the target T4, 3',5'-cyclic-AMP phosphodiesterase 4D (Homo sapiens, UniProt Q08499). Description: Inhibition of human recombinant PDE4D3 assessed at 10 uM after 60 mins by IMAP fluorescence polarization assay.
Data set [9] concerns Microglia. Description: Inhibition of LPS-induced NO production in rat microglia treated for 1 hr at 10 uM before LPS challenge measured after 24 hrs by Griess assay. The class given is functional. An outline of the steps:
(§4)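 After 2 days, cells were pretreated with compound (10 μM), then LPS (10 μg/mL) was added for 24 h. Nitrite in the supernatant was measured by Griess reagent (15 min, room temperature, absorbance 492/540 nm). Mean ± SD of three experiments.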

The target in data set [10] is T1, High affinity 3',5'-cyclic-AMP phosphodiesterase 7A. Description: Inhibition of human recombinant PDE7A1 assessed as inhibition of hydrolysis of [3H]cAMP after 20 mins by scintillation proximity assay. An outline of the steps:
as §1

For data set [11], the system named is Astrocyte. In words: Inhibition of LPS-induced NO production in rat astrocytes. The class given is functional, cell-based.
The test system of data set [12] is Astrocyte. In words: Inhibition of LPS-induced NO production in rat astrocytes treated for 1 hr at 10 uM before LPS challenge measured after 24 hrs by Griess assay. The class given is functional, cell-based. The procedure, abridged:
as §4

In data set [13] the target is T4, 3',5'-cyclic-AMP phosphodiesterase 4D. In words: Inhibition of human recombinant PDE4D3 assessed after 60 mins by IMAP fluorescence polarization assay.
Data set [14] concerns the target T3, 3',5'-cyclic-AMP phosphodiesterase 4B. In words: Inhibition of human recombinant PDE4B2 assessed after 60 mins by IMAP fluorescence polarization assay.
Data set [15] concerns Mus musculus. Description: Emetogenic potential in surrogate emesis CD1 mouse model assessed as effect on xyclacine/ketamine-induced loss of righting reflex at 0.1 to 10 mg/kg, sc. The format is ADME, organism-based. Further details: dose 0.1-10 mg/kg, route subcutaneous. Conditions: in vivo.
The target in data set [16] is T5, Phosphodiesterase 7 (Homo sapiens, UniProt Q13946+Q9NP56). In words: Inhibition of PDE7 (unknown origin). The format is protein assay.
In data set [17] the target is High affinity cAMP-specific and IBMX-insensitive 3',5'-cyclic phosphodiesterase 8A (Homo sapiens) (UniProt O60658). In words: Inhibition of PDE8A (unknown origin) at 10 uM. An outline of the steps: as §1
Data set [18] addresses High affinity cGMP-specific 3',5'-cyclic phosphodiesterase 9A (Homo sapiens) (UniProt O76083). Description: Inhibition of human recombinant PDE9A assessed at 10 uM after 60 mins by IMAP fluorescence polarization assay. An outline of the steps:
(§5)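 Fluorescence polarization IMAP assay. PDE1 at 2 U and PDE9 at 0.05 U, incubated with 1 nM fluorescein-cAMP (or fluorescein-cGMP for PDE5) plus inhibitor for 60 min at ambient temperature. Stopped with IMAP binding reagent, stood 1 h, FP ratio read. IC50 from a sigmoidal fit of FP versus log concentration. Means ± SD of two experiments with duplicates.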

In data set [19] the test system is SH-SY5Y. In words: Cytoprotective activity against 6-OHDA-induced death of human SH-SY5Y cells pretreated for 1 hr at 30 uM measured 16 hrs post 6-OHDA challenge by MTT assay. The format is functional, cell-based. Conditions: 10 uM, in the assay text read “10 uM” for “30 uM”. An outline of the steps:
as §3

The target of data set [20] is cGMP-specific 3',5'-cyclic phosphodiesterase (Homo sapiens) (UniProt O76074). In words: Inhibition of human recombinant PDE5A assessed at 10 uM after 60 mins by IMAP fluorescence polarization assay. The procedure, abridged: as §5
Data set [21] has as its target T2, 3',5'-cyclic-AMP phosphodiesterase 7B. In words: Inhibition of human recombinant PDE7B assessed as inhibition of hydrolysis of [3H]cAMP after 20 mins by scintillation proximity assay. The procedure, abridged:
as §1

The target in data set [22] is Dual specificity calcium/calmodulin-dependent 3',5'-cyclic nucleotide phosphodiesterase 1A (Homo sapiens) (UniProt P54750). In words: Inhibition of human recombinant PDE1A assessed at 10 uM after 60 mins by IMAP fluorescence polarization assay. An outline of the steps:
as §5

Data set [23] concerns the target T5, Phosphodiesterase 7. In words: Inhibition of PDE7 in human SH-SY5Y cells assessed as increase in CREB phosphorylation at 10 uM by Western blot analysis.
Data set [24] deals with cAMP and cAMP-inhibited cGMP 3',5'-cyclic phosphodiesterase 10A (Homo sapiens) (UniProt Q9Y233). Description: Inhibition of human recombinant PDE10A assessed at 10 uM after 20 mins by scintillation proximity assay.
The test system of data set [25] is Mus musculus. In words: Emetogenic potential in surrogate emesis CD1 mouse model assessed as effect on xyclacine/ketamine-induced loss of righting reflex at 2.5 to 10 mg/kg, sc. The class given is ADME, organism-based. Further details: dose 2.5-10 mg/kg, route subcutaneous. Particulars: in vivo. An outline of the steps: as §2
Data set [26] concerns Mus musculus. Description: Emetogenic potential in surrogate emesis CD1 mouse model assessed as effect on xyclacine/ketamine-induced loss of righting reflex at 5 mg/kg, sc. The format is ADME, organism-based. Further details: dose 5 mg/kg, route subcutaneous. Particulars: in vivo. The procedure, abridged: as §2

Calls of active or inactive are those of the source. The calls are words filed in the database; no cut-off is given here.

T1 sequence (Q13946 whole entry): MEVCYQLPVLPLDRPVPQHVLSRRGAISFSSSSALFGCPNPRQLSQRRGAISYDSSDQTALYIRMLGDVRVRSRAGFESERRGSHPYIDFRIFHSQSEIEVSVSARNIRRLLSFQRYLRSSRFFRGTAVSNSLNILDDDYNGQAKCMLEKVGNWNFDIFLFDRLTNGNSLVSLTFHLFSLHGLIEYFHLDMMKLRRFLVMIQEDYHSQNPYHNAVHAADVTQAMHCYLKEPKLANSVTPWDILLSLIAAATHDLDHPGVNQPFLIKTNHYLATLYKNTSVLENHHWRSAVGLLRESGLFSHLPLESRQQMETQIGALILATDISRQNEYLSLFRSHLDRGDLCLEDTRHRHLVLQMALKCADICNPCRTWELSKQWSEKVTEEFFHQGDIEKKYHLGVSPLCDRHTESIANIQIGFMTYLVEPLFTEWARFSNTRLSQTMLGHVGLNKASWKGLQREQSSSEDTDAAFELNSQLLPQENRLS
T2 sequence (Q9NP56 whole entry): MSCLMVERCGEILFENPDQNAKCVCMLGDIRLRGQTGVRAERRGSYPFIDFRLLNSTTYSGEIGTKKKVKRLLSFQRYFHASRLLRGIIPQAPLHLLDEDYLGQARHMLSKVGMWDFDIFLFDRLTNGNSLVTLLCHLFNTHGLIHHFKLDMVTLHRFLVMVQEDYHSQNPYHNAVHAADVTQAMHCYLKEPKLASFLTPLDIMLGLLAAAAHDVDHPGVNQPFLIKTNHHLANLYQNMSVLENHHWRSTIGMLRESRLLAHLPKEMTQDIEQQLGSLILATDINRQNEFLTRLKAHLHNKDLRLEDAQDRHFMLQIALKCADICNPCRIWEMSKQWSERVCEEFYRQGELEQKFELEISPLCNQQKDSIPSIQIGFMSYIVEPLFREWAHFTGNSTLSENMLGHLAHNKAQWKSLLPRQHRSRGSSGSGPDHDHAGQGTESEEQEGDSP
Sequence of cGMP-inhibited 3',5'-cyclic phosphodiesterase 3A (Homo sapiens) (Q14432 whole entry): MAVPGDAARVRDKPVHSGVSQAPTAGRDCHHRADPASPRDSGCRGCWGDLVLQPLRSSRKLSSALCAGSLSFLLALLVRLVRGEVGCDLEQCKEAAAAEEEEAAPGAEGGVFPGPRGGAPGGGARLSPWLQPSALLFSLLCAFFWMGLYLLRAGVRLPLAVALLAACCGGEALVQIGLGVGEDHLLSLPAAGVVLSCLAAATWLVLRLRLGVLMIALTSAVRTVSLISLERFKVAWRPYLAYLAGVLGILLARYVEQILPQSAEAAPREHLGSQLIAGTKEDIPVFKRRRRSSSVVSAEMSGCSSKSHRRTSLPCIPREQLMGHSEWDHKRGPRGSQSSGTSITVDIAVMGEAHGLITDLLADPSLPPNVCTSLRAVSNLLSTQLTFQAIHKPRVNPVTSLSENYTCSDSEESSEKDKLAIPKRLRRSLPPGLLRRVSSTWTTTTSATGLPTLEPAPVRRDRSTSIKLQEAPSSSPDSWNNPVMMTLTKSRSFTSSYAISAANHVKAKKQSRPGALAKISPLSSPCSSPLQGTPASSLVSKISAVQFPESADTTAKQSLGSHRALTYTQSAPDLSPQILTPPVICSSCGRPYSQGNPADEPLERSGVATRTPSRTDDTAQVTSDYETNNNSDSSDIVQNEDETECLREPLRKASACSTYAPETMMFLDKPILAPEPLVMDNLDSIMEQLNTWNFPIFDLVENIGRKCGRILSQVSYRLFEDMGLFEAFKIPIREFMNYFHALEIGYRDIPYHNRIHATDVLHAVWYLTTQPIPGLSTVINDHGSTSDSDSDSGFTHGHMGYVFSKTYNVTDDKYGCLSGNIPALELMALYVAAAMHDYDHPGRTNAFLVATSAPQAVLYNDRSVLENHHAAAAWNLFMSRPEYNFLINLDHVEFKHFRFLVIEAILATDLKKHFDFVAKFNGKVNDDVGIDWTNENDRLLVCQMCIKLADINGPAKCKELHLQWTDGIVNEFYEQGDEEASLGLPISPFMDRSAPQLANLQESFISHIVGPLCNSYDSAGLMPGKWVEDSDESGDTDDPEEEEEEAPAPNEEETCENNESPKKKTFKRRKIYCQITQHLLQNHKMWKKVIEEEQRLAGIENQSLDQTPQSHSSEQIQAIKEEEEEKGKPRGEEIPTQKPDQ
T3 sequence (Q07343 whole entry): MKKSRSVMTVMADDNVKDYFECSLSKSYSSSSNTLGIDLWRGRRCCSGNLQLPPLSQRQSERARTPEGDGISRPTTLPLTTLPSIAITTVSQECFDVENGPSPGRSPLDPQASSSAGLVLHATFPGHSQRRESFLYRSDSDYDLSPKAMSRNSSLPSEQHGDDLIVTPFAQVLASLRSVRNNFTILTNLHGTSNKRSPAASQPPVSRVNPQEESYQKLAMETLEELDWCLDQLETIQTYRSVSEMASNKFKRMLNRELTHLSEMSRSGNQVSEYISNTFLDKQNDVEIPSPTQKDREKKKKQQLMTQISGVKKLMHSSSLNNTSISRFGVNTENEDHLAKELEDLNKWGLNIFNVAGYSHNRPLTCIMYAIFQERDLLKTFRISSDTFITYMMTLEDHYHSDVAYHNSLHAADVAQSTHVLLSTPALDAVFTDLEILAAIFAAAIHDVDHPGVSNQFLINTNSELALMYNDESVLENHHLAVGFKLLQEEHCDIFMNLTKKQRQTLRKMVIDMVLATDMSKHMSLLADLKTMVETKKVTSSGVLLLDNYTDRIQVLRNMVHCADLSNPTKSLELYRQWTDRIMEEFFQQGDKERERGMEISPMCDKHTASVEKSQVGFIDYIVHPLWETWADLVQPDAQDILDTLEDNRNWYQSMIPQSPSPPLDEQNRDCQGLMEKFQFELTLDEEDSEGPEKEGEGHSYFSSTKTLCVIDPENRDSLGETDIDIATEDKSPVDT
T4 sequence (Q08499 whole entry): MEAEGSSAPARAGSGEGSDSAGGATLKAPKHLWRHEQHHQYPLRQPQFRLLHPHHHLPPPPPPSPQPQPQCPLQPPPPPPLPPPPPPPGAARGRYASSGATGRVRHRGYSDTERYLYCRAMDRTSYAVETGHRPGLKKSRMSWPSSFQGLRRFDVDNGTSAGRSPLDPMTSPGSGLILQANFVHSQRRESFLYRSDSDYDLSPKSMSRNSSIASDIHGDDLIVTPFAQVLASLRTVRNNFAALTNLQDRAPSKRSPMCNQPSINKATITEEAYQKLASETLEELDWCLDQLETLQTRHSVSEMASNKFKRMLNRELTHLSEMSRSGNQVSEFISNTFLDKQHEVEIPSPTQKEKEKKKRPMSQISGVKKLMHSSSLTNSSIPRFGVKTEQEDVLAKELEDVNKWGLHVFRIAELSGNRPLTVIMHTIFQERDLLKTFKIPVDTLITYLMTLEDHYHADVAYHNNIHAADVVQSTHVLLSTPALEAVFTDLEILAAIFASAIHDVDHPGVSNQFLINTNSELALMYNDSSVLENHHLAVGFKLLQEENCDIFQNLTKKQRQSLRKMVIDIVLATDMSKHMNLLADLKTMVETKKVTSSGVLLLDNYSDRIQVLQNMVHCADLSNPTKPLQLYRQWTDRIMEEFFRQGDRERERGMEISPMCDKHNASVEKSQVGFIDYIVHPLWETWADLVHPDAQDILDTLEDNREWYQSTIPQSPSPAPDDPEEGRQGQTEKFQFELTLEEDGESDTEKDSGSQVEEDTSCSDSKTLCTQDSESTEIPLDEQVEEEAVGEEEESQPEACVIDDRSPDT
Sequence of High affinity cAMP-specific and IBMX-insensitive 3',5'-cyclic phosphodiesterase 8A (Homo sapiens) (O60658 whole entry): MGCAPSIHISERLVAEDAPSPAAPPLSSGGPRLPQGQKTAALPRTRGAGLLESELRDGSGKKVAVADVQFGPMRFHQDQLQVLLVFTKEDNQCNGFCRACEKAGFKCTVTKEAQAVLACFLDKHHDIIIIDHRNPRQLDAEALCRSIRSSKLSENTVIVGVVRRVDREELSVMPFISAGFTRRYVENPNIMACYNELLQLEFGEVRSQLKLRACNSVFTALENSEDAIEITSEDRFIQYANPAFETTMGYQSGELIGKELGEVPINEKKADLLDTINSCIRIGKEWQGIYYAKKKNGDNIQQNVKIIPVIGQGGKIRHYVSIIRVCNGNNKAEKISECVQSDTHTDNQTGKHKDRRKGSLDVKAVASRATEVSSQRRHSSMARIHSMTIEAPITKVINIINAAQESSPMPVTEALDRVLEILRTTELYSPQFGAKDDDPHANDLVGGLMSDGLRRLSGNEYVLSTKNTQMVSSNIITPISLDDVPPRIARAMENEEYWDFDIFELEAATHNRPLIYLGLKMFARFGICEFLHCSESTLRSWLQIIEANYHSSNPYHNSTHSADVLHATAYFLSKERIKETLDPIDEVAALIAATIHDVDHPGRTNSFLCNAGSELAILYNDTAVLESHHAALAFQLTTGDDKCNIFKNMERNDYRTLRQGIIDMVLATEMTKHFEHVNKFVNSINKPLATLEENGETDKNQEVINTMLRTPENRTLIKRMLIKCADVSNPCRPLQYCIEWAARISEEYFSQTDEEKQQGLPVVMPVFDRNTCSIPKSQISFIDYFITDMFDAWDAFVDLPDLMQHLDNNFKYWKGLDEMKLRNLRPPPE
T5 sequence (Q13946 whole entry, looked up): as the sequence (Q13946 whole entry) above
T5 sequence (Q9NP56 whole entry, looked up): as the sequence (Q9NP56 whole entry) above
Sequence of Dual specificity calcium/calmodulin-dependent 3',5'-cyclic nucleotide phosphodiesterase 1A (Homo sapiens) (P54750 whole entry): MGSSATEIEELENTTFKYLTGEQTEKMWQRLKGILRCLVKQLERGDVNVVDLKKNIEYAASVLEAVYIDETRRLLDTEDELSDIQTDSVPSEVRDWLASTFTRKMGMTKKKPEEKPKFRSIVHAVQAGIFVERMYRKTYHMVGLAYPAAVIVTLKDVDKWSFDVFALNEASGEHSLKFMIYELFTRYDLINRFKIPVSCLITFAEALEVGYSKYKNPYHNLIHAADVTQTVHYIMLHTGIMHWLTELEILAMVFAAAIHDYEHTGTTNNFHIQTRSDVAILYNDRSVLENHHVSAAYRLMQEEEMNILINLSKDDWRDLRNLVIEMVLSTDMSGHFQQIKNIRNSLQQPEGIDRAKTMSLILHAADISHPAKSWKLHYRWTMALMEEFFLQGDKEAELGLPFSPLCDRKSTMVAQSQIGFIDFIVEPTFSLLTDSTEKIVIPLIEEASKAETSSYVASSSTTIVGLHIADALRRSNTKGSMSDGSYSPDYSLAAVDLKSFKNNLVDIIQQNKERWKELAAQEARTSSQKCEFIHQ

`COc1ccc(C2CNC(=O)C2)cc1OC1CCCC1` (centres undefined) [ROLIPRAM]: the inhibition in data set [1] was 3.1%; in data set [3], 9.42%. The Activity result in data set [2] and in [4] was “Toxic” throughout.

Regarding `O=[N+]([O-])c1ccc(Sc2ccccn2)c(Cl)c1`, the inhibition was 69% in data set [1]; 39% in data set [6]; 35% in [7]; 24% in data set [8]; 44% in [3]. Moreover, the result in data set [5] was Active. Further, the inhibition entry in data set [9], in [11] and in data set [12] was “Active” each time. In data set [10], the concentration for half-maximal inhibition (IC50) was 1290 nM.

With `Cc1ccc([N+](=O)[O-])cc1S(=O)(=O)N(C)C`, the inhibition in [1] is 99%; in data set [3] it was 0.43%. The results for the 50% inhibitory concentration (IC50) in [13] and in [14] were 1280 nM and 1800 nM, respectively.

With `Br.OCC/N=c1/nc(-c2ccccc2)n(-c2ccccc2)s1`, in data set [15], the Activity result is “Non-toxic”. Further, the IC50 in [16] is 1110 nM.

Turning to `Nc1ccc(Sc2ccc(Cl)cc2[N+](=O)[O-])cc1`, the inhibition in [17] was determined as 1.2%; in [1] it was 81%; in [6], 82%; in data set [7], 4%; in [18], 7%; in data set [20] it was 28%. For the same compound, the inhibition in data set [22] is 36%; in [8] it was 7%; in data set [3], 37%; in data set [24] it was 57.5%. Besides, the result in [5] and in data set [19] was Active. The values for the IC50 in data set [21] and in data set [10] were 3000 nM and 370 nM, respectively. In addition, the result in data set [23] was inactive. Moreover, the Activity result in [25] was “Non-toxic”. Further, the inhibition result in [9] and in data set [12] was “Active” throughout.

For the compound `S=c1[nH]c2ccccc2c(=S)n1-c1ccccc1`, the Activity result in data set [15] is “Non-toxic”. The compound further had an IC50 in [16] of 1040 nM.

On to `O=[N+]([O-])c1ccc(Sc2ccncc2)c(Cl)c1`, for which the inhibition in data set [17] was determined as 2.4%; in data set [1], 85%; in [6], 94%; in [7], 69%; in data set [18], 1%; in [20], 21%. In addition, the inhibition in data set [22] worked out at 39%; in [8], 65%; in data set [3], 27%; in [24], 29.4%. For the same compound, the IC50 in data set [13] stood at 7300 nM; in data set [21] it was 600 nM; in data set [14] it was 6600 nM; in [10] it was 180 nM. Also, the outcome in data set [5] was Active. Further, the result in data set [23] was inactive. Further, the inhibition result in data set [9] and in data set [12] was “Active” throughout.

With `COc1cc(COC(=O)c2ccc(-c3ccccc3)o2)cc(OC)c1OC`, the Activity result in data set [15] is “Non-toxic”. In data set [16], this compound came in with a half-maximal inhibitory concentration (IC50) of 5170 nM.

As for `O=[N+]([O-])c1cc(Cl)ccc1Sc1ccncc1`, the inhibition in data set [1] came out at 91%; in [6], 76%; in data set [7], 77%; in data set [8], 74%; in data set [3] it was 33%. Also, the half-maximal inhibitory concentration (IC50) stood at 3000 nM in data set [13], 13900 nM in [21], 4400 nM in data set [14] and 720 nM in [10]. For the same compound, the outcome in data set [5] was Active. Further, the inhibition result in data set [9] and in data set [12] was “Active” in each case.

As to `O=C(Nc1c(Cl)cncc1Cl)c1ccc(OC(F)F)c(OCC2CC2)c1` [ROFLUMILAST], the Activity entry in data set [26] and in [4] was “Toxic” throughout.
